One may read the CC50 as the concentration giving 50% cytotoxicity. Low readings indicate greater toxicity to the cells, high ones lower toxicity to the cells. The term EC90 denotes the concentration needed for an effect of 90%. A high value points to a need for much substance. A word on the EC50: it is the concentration giving half of the maximal effect.

Structures are written as SMILES.

We go through three compounds from ChEMBL document CHEMBL1140348, “5'-Homoneplanocin A inhibits hepatitis B and hepatitis C” (J Med Chem, 2005).

For series [1], the system named is Hepatitis B virus. The series can be described thus: Cytotoxic concentration against […] replication in 2.2.15 cell culture. The series is classed as functional. The settings on record: HepG2 2.2.15.
The subject of series [2] is Hepatitis B virus. The experiment in a line: (§1) Effective concentrations at which […] depression of extracellular virion DNA (HBV) was observed in 2.2.15 Cells. The settings on record: HepG2 2.2.15. In kind it is functional. A digest of the protocol:
(§2)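 Confluent 2.2.15 cells in RPMI1640 with 2% FBS got nine daily doses, with medium and compound refreshed daily; six cultures per concentration on two plates. HBV DNA was quantified by blot hybridization 24 h after the last dose. EC50 and EC90 are the 2-fold and 10-fold depression versus untreated cultures, from linear regression over two to four experiments.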

Series [3] deals with Hepatitis B virus. The series can be described thus: Effective concentrations at which 10-fold depression of intracellular intermediates of HBV DNA was observed in 2.2.15 Cells. As to conditions: HepG2 2.2.15. The series is classed as functional. A digest of the protocol: as §2
Series [4] relates to Hepatitis C virus. The series can be described thus: Effective concentrations at which 10-fold depression of HCV RNA was observed in AVA5 cells (Huh 7 cells with subgenomic HCV replicon BB7I. In kind it is functional, Hepacivirus hominis. A digest of the protocol:
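AVA5 cells (Huh7 carrying subgenomic HCV replicon BB7), grown 3 days with G418, then treated without G418 for 3 consecutive days while rapidly dividing, 3 cultures per concentration, fresh compound daily. HCV RNA measured by quantitative blot hybridization 24 h after last dose. EC90 is the concentration giving 10-fold HCV RNA depression vs untreated, by linear regression.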
(A replicon is a self-replicating genome or part of one, used to study replication in cells.)

Series [5] deals with Hepatitis B virus. Described as §1. In kind it is functional, organism-based. As to conditions: HepG2 2.2.15. A digest of the protocol:
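Confluent 2.2.15 cells in RPMI1640 with 2% FBS, given nine consecutive daily doses with daily medium change, six cultures per concentration on two plates. HBV DNA measured by quantitative blot hybridization 24 h after last dose. EC is the concentration giving 2-fold (EC50) or 10-fold (EC90) depression vs untreated, by linear regression, 2–4 experiments.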

The test system of series [6] is Hepatitis C virus. The series can be described thus: Selectivity index as the ratio of CC50 and EC50. The series is classed as functional, Hepacivirus hominis. A digest of the protocol:
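AVA5 cells (Huh7 carrying the BB7 subgenomic HCV replicon) were grown 3 days with G418, which was then withdrawn. Rapidly dividing cultures, three per concentration, were treated for 3 consecutive days with daily medium renewal. HCV RNA was measured by blot hybridization 24 h after the last dose, with neutral red uptake for toxicity. SI is CC50/EC50, each at 2-fold depression versus untreated cultures.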

Series [7] deals with Hepatitis B virus. The series can be described thus: Selectivity index of virion as the ratio of CC50 and EC90. The series is classed as functional. An outline of the steps: (§3)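 The 2.2.15 HBV assay used nine daily doses. HBV DNA was measured by blot hybridization and toxicity by neutral red uptake, both 24 h after the last dose. The index is CC50/EC90, where EC90 is the 10-fold HBV DNA depression and CC50 the 2-fold dye-uptake depression versus untreated cultures.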

Series [8] concerns Hepatitis B virus. The experiment in a line: Selectivity index of intracellular intermediates as the ratio of CC50 and EC90. In kind it is functional. An outline of the steps:
as §3

Series [9] has as its system Hepatitis C virus. The series can be described thus: Effective concentrations at which 2-fold depression of HCV RNA was observed in AVA5 cells (Huh 7 cells with subgenomic HCV replicon BB7). The series is classed as functional, organism-based, Hepacivirus hominis. An outline of the steps: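 AVA5 cells (Huh7 carrying subgenomic HCV replicon BB7), grown 3 days with G418, then treated without G418 for 3 consecutive days while rapidly dividing, 3 cultures per concentration, fresh compound daily. HCV RNA measured by quantitative blot hybridization 24 h after last dose. EC50 is the concentration giving 2-fold HCV RNA depression vs untreated, by linear regression on all treated cultures.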

Series [10] can be described thus: Cytotoxic concentration against HCV replication in AVA5 cell culture. In kind it is cell-based. As to conditions: AVA5 cells. A digest of the protocol:
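AVA5 replicon cells given compound daily for 3 days, without G418. Neutral red uptake (A510) read 24 h after last treatment. CC50 is the concentration giving 2-fold lower dye uptake vs untreated cultures, by linear regression on combined data from all treated cultures.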

Series [11] is described as follows: Cytotoxic concentration against HBV replication in 2.2.15 cell culture. In kind it is cell-based, HepG2 2.2.15. As to conditions: hepatitis b virus, 2.2.15 cells. An outline of the steps:
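Confluent 2.2.15 cells in RPMI1640 with 2% FBS received nine consecutive daily doses, with medium and compound renewed daily. Toxicity was read 24 h after the last dose as neutral red uptake (A510), with three cultures per concentration on plates seeded in parallel from the same cell stock. CC50 is the 2-fold depression of dye uptake versus untreated cultures, from linear regression.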

Consider `Nc1ncnc2c1ncn2[C@@H]1C=C(CCO)[C@@H](O)[C@H]1O`, for which the CC50 was 1.21 mM in the series with Hepatitis B virus [1] and 216 µM in [10]. The values for the EC90 in the series with Hepatitis B virus [2], in the series on Hepatitis B virus [3] and in the series with Hepatitis C virus [4] were 7.7 µM, 27 µM and 31 µM, respectively. Further, the EC50 was found to be 530 nM in the series with Hepatitis B virus [5] and 7.3 µM in the series with Hepatitis C virus [9]. In addition, the SI with Hepatitis C virus [6] is reported as 30; in the series with Hepatitis B virus [7], 158; in the series on Hepatitis B virus [8] it was 45.
Turning to `Nc1ccn([C@@H]2CS[C@H](CO)O2)c(=O)n1` (single isomer, unassigned) [LAMIVUDINE], the figures for the EC90 with Hepatitis B virus [2] and in the series with Hepatitis B virus [3] were 0.17 µM and 0.69 µM, respectively. In the series on Hepatitis B virus [5], this compound displayed an EC50 of 60 nM. Also, the SI in the series on Hepatitis B virus [7] is listed as 11630; in the series with Hepatitis B virus [8] it was 3877. In addition, the CC50 in series [11] turned out to be 2.67 mM.
`NC(=O)c1ncn([C@@H]2O[C@H](CO)[C@@H](O)[C@H]2O)n1` [RIBAVIRIN] registered an EC90 in the series on Hepatitis C virus [4] above 100 µM. Moreover, the EC50 with Hepatitis C virus [9] is above 100 µM. The compound further displayed a CC50 in series [10] of 71 µM.
